This is an account of results in ChEMBL document CHEMBL4814013, “Scaffold repurposing of fendiline: Identification of potent KRAS plasma membrane localization inhibitors” (Eur J Med Chem, 2021).

Each structure is given as a SMILES string. Activity calls are given as the source filed them. The rule behind the calls is not given here. Bounds are passed on as bounds.

The subject of experiment [1] is NCI-H1975. The experiment in a line: Antiproliferative activity against human NCI-H1975 cells expressing wild type KRAS assessed as reduction in cell growth incubated for 72 hrs by CyQuant proliferation assay. Particulars: NCI-H1975, 72 h. It is filed as functional, cell-based. In short, it runs like this: (§1)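 Cells seeded in 96-well plates; after 24 h fresh growth medium with 0.1% DMSO vehicle or drug added (highest dose 30 µM for cancer lines), grown 72 h at 37 °C, 5% CO2. Live cell number measured by CyQUANT fluorescence. IC50 from three independent experiments. MEFs were isogenic lines carrying oncogenic BRAF or KRAS.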

The subject of experiment [2] is BXPC-3. In words: Antiproliferative activity against human BXPC-3 cells expressing wild type KRAS assessed as reduction in cell growth incubated for 72 hrs by CyQuant proliferation assay. It is filed as functional, cell-based. The following applies: BXPC-3, 72 h. In a few lines:
as §1

Experiment [3] has as its system ESS-1. The experiment in a line: Antiproliferative activity against human ESS-1 cells expressing wild type KRAS assessed as reduction in cell growth upto 30 uM incubated for 72 hrs by CyQuant proliferation assay. In kind it is functional, cell-based. Particulars: dose microM <=30, time 72.0 hrs. In a few lines:
as §1

Experiment [4] relates to BXPC-3. In words: Antitumor activity against human BXPC-3 cells harboring wild type KRAS xenografted in nu/nu mouse assessed as reduction in tumor growth at 1 mg/kg, ip administered once daily for 5 days with 2 days break by caliper analysis. It is filed as functional, organism-based. The following applies: time 5.0 day. In a few lines:
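BxPC3 xenografts in nu/nu mice dosed i.p. with compound or DMSO vehicle on a schedule of daily for 5 days and 2 days off. Tumor size measured by external caliper every 3–4 days.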
For orientation: Xenograft models place foreign cells or tissue in a host animal.

Experiment [5] has as its system MIA PaCa-2. The experiment in a line: Antitumor activity human MIA PaCa-2 cells harboring KRAS mutation xenografted in nu/nu mouse assessed as induction of apoptosis by measuring increase in cleaved caspase 3 level in tumor at 1 to 5 mg/kg, ip administered once daily for 5 days with 2 days break by immunohistochemistry. In kind it is functional, organism-based. The following applies: dose 1-5 mg/kg, time 5.0 day. In a few lines: (§2)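 Paraffin tumor sections of 4–5 µm were deparaffinized and given heat antigen retrieval in 10 mM sodium citrate. Endogenous peroxidase was quenched and sections blocked in 2.5% normal goat serum. Primary antibody (pERK or cleaved caspase 3) applied overnight at 4 °C, biotinylated secondary 1:250 for 45 min at rt, then ABC reagent 30 min and DAB development. Rabbit IgG served as control.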

The subject of experiment [6] is Caco-2. The experiment in a line: Antiproliferative activity against human Caco-2 cells expressing wild type KRAS assessed as reduction in cell growth incubated for 72 hrs by CyQuant proliferation assay. In kind it is functional, cell-based. Particulars: Caco-2, 72 h. In short, it runs like this: as §1
For experiment [7], the system named is Caenorhabditis elegans. The experiment in a line: In vivo inhibition of KRAS signaling in Caenorhabditis elegans lin-1 L1 harboring let60 […] mutant assessed as reduction in multi-vulva phenotype measured after 4 to 5 days culturing in buffer containing Escherichia coli OP50 by DIC/Nomarski microscopic analysis. Particulars: dose 0.1-30 µM, time 4-5 day. In kind it is functional, organism-based. In a few lines: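 let-60 (n1046) or lin-1 L1 larvae cultured in M9 buffer with E. coli OP50 plus DMSO vehicle or compound at 0.1, 0.3, 1, 3, 10 or 30 µM. After 4–5 days, adults were scored for multi-vulva by DIC/Nomarski microscopy.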

Experiment [8] relates to MIA PaCa-2. The experiment in a line: Antitumor activity against human MIA PaCa-2 cells harboring KRAS mutant xenografted in nu/nu mouse assessed as reduction in tumor growth at 1 to 5 mg/kg, ip administered once daily for 5 days with 2 days break by caliper analysis. In kind it is functional, organism-based. The following applies: dose 1-5 mg/kg, time 5.0 day. In short, it runs like this:
(§3)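 Female nu/nu mice given 2 × 10⁶ early-passage MiaPaCa-2 cells subcutaneously in the right flank, randomized 10 per group. Dosing began when tumors reached 100 mm³: 1, 2.5 or 5 mg/kg i.p. daily for 5 days with 2 days off, vehicle DMSO. Caliper readings every 3–4 days, V = 0.52 × length × width². Animals sacrificed when any tumor reached 1500 mm³.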

Experiment [9] concerns Mus musculus. In words: In vivo inhibition of KRAS signaling in nu/nu mouse xenografted with human MIA PaCa-2 cells harboring KRAS mutation assessed as decrease in ERK phosphorylation in tumor at 1 to 5 mg/kg, ip administered once daily for 5 days with 2 days break by immunohistochemistry. It is filed as functional, organism-based. Particulars: dose 1-5 mg/kg, time 5.0 day. In short, it runs like this: as §2

In experiment [10] the test system is MIA PaCa-2. In words: Antiproliferative activity against human MIA PaCa-2 cells expressing KRAS mutant assessed as reduction in cell growth incubated for 72 hrs by CyQuant proliferation assay. It is filed as functional, cell-based. Particulars: MIA PaCa-2, 72 h. In a few lines:
as §1

Experiment [11] has as its system NCI-H1299. The experiment in a line: Antiproliferative activity against human NCI-H1299 cells expressing wild type KRAS assessed as reduction in cell growth incubated for 72 hrs by CyQuant proliferation assay. In kind it is functional, cell-based. The following applies: NCI-H1299, 72 h. In a few lines: as §1
Experiment [12] concerns MEF. The experiment in a line: Antiproliferative activity against mouse MEF cells expressing KRAS G12D mutant assessed as reduction in cell growth incubated for 72 hrs by CyQuant proliferation assay. It is filed as functional, cell-based. In a few lines: as §1
The subject of experiment [13] is HEC-1-A. The experiment in a line: Antiproliferative activity against human HEC-1-A cells expressing mutant KRAS assessed as reduction in cell growth incubated for 72 hrs by CyQuant proliferation assay. It is filed as functional, cell-based. In short, it runs like this:
as §1

Experiment [14] deals with HEC-1B cell line. The experiment in a line: Antiproliferative activity against human HEC-1B cells expressing mutant KRAS assessed as reduction in cell growth incubated for 72 hrs by CyQuant proliferation assay. In kind it is functional, cell-based. In short, it runs like this:
as §1

For experiment [15], the system named is MDCK. In words: Inhibition of ASM in dog MDCK cells co-expressing recombinant full length mGFP-tagged KRAS G12V mutant and mCherry-CAAX assessed as reduction in plasma membrane localization of KRAS mutant incubated for 48 hrs by confocal microscopic analysis relative to control. The following applies: Canis lupus familiaris. In kind it is cell membranes. In short, it runs like this: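 MDCK cells stably co-expressing mGFP-KRAS G12V or mGFP-LactC2 with mCherry-CAAX (HRAS 179–189 C181S/C184S) grown on coverslips in DMEM/10% FBS. Treated 48 h with 0.1% DMSO or graded drug, fixed in 4% paraformaldehyde, then quantitative confocal imaging. Mislocalization scored as the Manders fraction of mCherry-CAAX co-localizing with the GFP probe. IC50 and Emax from three independent experiments.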

Experiment [16] concerns MDCK. The experiment in a line: Inhibition of ASM in dog MDCK cells co-expressing recombinant full length mGFP-tagged KRAS G12V mutant and mCherry-CAAX assessed as reduction in plasma membrane localization of KRAS mutant at 1 uM incubated for 48 hrs followed by incubation with recombinant ASM in continued presence of compound for 60 mins by confocal microscopic analysis. It is filed as cell membranes. The following applies: Canis lupus familiaris, time 49.0 hrs. In a few lines: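 MDCK cells stably co-expressing mGFP-KRAS G12V and mCherry-CAAX seeded on glass coverslips and grown 48 h with or without compound. Medium then replaced with fresh medium containing 2 units/mL recombinant ASM, drug continued, for 60 min. Cells mounted in mowiol and imaged by confocal microscopy. Mislocalization scored by Manders coefficient.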

The subject of experiment [17] is MIA PaCa-2. In words: Antitumor activity against human MIA PaCa-2 cells harboring KRAS mutant xenografted in nu/nu mouse assessed as reduction in tumor growth at 2.5 to 5 mg/kg, ip administered once daily for 5 days with 2 days break by caliper analysis. It is filed as functional, organism-based. The following applies: dose 2.5-5 mg/kg, time 5.0 day. In short, it runs like this:
as §3

Consider `COc1ccc([C@@H](C)N(CC=C(c2ccccc2)c2ccccc2)CCN2CCCC2)cc1`, for which the IC50 (in general, the midpoint of a concentration-inhibition curve) is over 30 µM in experiment [1]; 5.5 µM in experiment [2]; 4.2 µM in experiment [6]; 3.1 µM in experiment [10]; 8 µM in experiment [11]; 3.9 µM in experiment [12]. The values for the IC50 in [13] and in experiment [14] were 2.3 µM and 3 µM, respectively. In addition, the result in experiment [3] and in experiment [4] was inactive. The outcome in experiment [5] and in experiment [8] was Active. The inhibition result in experiment [7] was “Dose-Dependent Effect”. Moreover, in [9], the inhibition result was “Active”. For the same compound, the Emax in experiment [15] is 0.85. In addition, in [16], the inhibition result is “inactive”.

With `COc1ccc([C@@H](C)N(CC=C(c2ccccc2)c2ccccc2)CCCN2CCN(C)CC2)cc1`, the IC50 in [1] was over 30 µM; in experiment [2], 5.3 µM; in [12] it was 2.4 µM. Besides, the outcome in experiment [17] and in experiment [5] was Active. Further, the outcome in experiment [3] was inactive. Further, the inhibition entry in experiment [7] is “Dose-Dependent Effect”. In addition, in experiment [9], the inhibition entry was “Active”. Besides, the Emax in experiment [15] was found to be 0.81. In experiment [16], the inhibition result was “inactive”.
